ChEMBL document CHEMBL1124503, “The role of position 4 in angiotensin II antagonism: a structure-activity study” (J Med Chem, 1989)
Where a SMILES comes first, the peptide text is derived from it. [ ]: non-standard residue; d: D form. Phe(4-NO2) = N[C@@H](Cc1ccc([N+](=O)[O-])cc1)C(=O)O; Phe(4-I) = N[C@@H](Cc1ccc(I)cc1)C(=O)O; Sar = CNCC(=O)O

What was measured:
Oryctolagus cuniculus [1] = species on record: Oryctolagus cuniculus; experiment: Antagonist activity pA2, was measured in the in vitro rabbit aorta strip assay; + = mixed agonist-antagonist effects seen above 100n g/mL; format: functional
Summary of the method: (§1)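 Isolated rabbit aorta strip (method of Rioux et al.); pA2 against the ANG II dose-response curve, determined at low antagonist doses within the competitive-inhibition range.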

Oryctolagus cuniculus [2] = species on record: Oryctolagus cuniculus; experiment: Agonist, ''ANG II-like'' activity was measured in the in vitro rabbit aorta strip assay; + = mixed agonist-antagonist effects seen above 100n g/mL; format: functional
Summary of the method: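 Isolated rabbit aorta strip (method of Rioux et al.); contractile agonist activity expressed as percent of the response to ANG II.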

Rattus norvegicus [3] = experiment: Residual ANG II-like antagonist activity, ID50 was measured in vivo, in the rat blood pressure assay; Partial angonist; format: functional, organism-based; conditions: filed as partial agonist
Oryctolagus cuniculus [4] = species on record: Oryctolagus cuniculus; experiment: Antagonist activity pA2, was measured in the in vitro rabbit aorta strip assay; format: functional; conditions: read-out: pA2 (converted); summary of the method: as §1
[5] = test system: Angiotensin II receptor (Oryctolagus cuniculus); experiment: Angiotensin II-like agonist activity, measured in the in vitro rabbit aorta strip assay
[6] = target: Angiotensin II receptor (Rattus norvegicus) (UniProt P29089+P25095+P35351); experiment: In vivo blood pressure increase produced by a 1 ug bolus i.v.; format: functional, organism-based
Summary of the method: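 Rat blood pressure assay (Regoli et al.); agonist activity read as the mmHg rise in blood pressure after a 1 μg intravenous bolus of compound.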

Rattus norvegicus [7] = experiment: Residual ANG II-like antagonist activity, ID50 was measured in vivo, in the rat blood pressure assay; + means slight antagonist effect; format: functional, organism-based; conditions: filed as antagonist

CC[C@H](C)[C@H](NC(=O)[C@H](Cc1ccc([N+](=O)[O-])cc1)NC(=O)[C@@H](NC(=O)[C@H](CCCN=C(N)N)NC(=O)CNC)C(C)C)C(=O)N[C@@H](Cc1c[nH]cn1)C(=O)N1CCC[C@H]1C(=O)N[C@@H](Cc1ccccc1)C(=O)O (H-[Sar]RV[Phe(4-NO2)]IHPF-OH)
pA2 (Oryctolagus cuniculus [1]): mixed agonist-antagonist effects seen above 100n g/mL | Activity (Oryctolagus cuniculus [2]): mixed agonist-antagonist effects seen above 100n g/mL

CC[C@H](C)[C@H](NC(=O)[C@H](Cc1ccc(I)cc1)NC(=O)[C@@H](NC(=O)[C@H](CCCN=C(N)N)NC(=O)CNC)C(C)C)C(=O)N[C@@H](Cc1c[nH]cn1)C(=O)N1CCC[C@H]1C(=O)N[C@@H](Cc1ccccc1)C(=O)O (H-[Sar]RV[Phe(4-I)]IHPF-OH)
ID50 (Rattus norvegicus [3]): Partial agonist | Kb (Oryctolagus cuniculus [4]): 251 nM | Activity [5]: 0% | Blood pressure [6]: 80 mmHg

H-DRVFIHPF-OH
Activity [5]: 11% | Blood pressure [6]: 20 mmHg | ID50 (Rattus norvegicus [7]): Partial antagonist
